Source: the array DNA melting data of Ke et al. (doi:10.1101/2024.01.08.574731)

Tests used:
[1] = folding enthalpy; higher = less favourable; fluorescence melt of hairpins on a sequencing array, two-state fit; settings: sodium 0.088 M
Summary of the method: (§1)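 To match UV melts, fitted temperatures were raised by 9.35 °C. These fits were bootstrapped two-state models that gave melting temperature and folding enthalpy, combined by inverse variance over four replicates. The input was normalised Cy3 fluorescence of library hairpins with annealed Cy3 and quencher oligos on a sequenced MiSeq flow cell, imaged in 50 mM Na-HEPES pH 8.0, 25 mM NaCl in 2.5 °C steps up to 60 °C.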

[2] = melting temperature; fluorescence melt of hairpins on a sequencing array, two-state fit, raised by 9.35 °C to match UV melts; settings: sodium 0.088 M
Summary of the method: as §1

Row | Sequence | folding enthalpy [1] | Tm [2]
1 | GCGGCGGCCCGC ((((....)))) | -13.8 kcal/mol | 58.5 °C
2 | GCGTTAGGAAACTAACGC (((((((....))))))) | -50.9 kcal/mol | 65.8 °C
3 | GGTGTCGAAAGACGAACC ((((((....)))..))) | -18.8 kcal/mol | 40.9 °C
4 | GCCACTGGAAACAGTGAC (.(((((....))))).) | -18.9 kcal/mol | 46.3 °C
5 | GCTGTCGGAAACGACGGC ((.((((....)))).)) | -34.2 kcal/mol | 64 °C
6 | GTGTGCGAAAGCAATCAC ((((((....)))..))) | -16.1 kcal/mol | 39.9 °C
7 | GGTAATCGAAAGATGACC (((.(((....))).))) | -33.9 kcal/mol | 47.5 °C
8 | GGTCTCGAAAGAGCTACC ((((((....)))..))) | -13.9 kcal/mol | 36 °C
9 | GGCATTCGAAAGAAGGCC (((.(((....))).))) | -41.7 kcal/mol | 60.4 °C
10 | GATGAACGAAAGTTATC (((.(((....)))))) | -11.1 kcal/mol | 28.4 °C
11 | CTCTGGAAACAGAG (((((....))))) | -19.9 kcal/mol | 46.4 °C
12 | GATCCACTATTGGATC ((((((....)))))) | -40.9 kcal/mol | 49.8 °C
13 | GATCAAACTCTTGATC ((((((....)))))) | -33.9 kcal/mol | 40.5 °C
14 | GTGGGAGGAAACTCTCGC (.(.(((....))).).) | -30.2 kcal/mol | 37.2 °C
15 | GAGTGAGGAAACTCGTTC ((..(((....)))..)) | -11.8 kcal/mol | 27.6 °C
16 | GATCTAACAATAGATC ((((((....)))))) | -17.6 kcal/mol | 33.9 °C
17 | GCAGTAGCGAAAGCTTGC (((..(((....)))))) | -17.8 kcal/mol | 45 °C
18 | GATCTCCTAGGAGATC ((((((....)))))) | -36 kcal/mol | 57.8 °C
19 | GATCTTCGGCAAGATC ((((((....)))))) | -28.3 kcal/mol | 37.8 °C
20 | GATCCTTGTCAGGATC ((((((....)))))) | -37.6 kcal/mol | 50.1 °C
21 | GCCGAGCGAAAGCGCAGC ((.(.((....)).).)) | -14.4 kcal/mol | 49.4 °C
22 | GAGTTGCGAAAGCAGCTC (((.(((....))).))) | -32.4 kcal/mol | 62.1 °C
23 | GATCAATGCGTTGATC ((((((....)))))) | -45.6 kcal/mol | 50.9 °C

Row | Sequence | folding enthalpy [1] | Tm [2]
24 | GCTGCCACGAAAGTGAGC (((..(((....)))))) | -13.1 kcal/mol | 50.2 °C
25 | GTTGGCGGAAACGCCGAC ((.((((....)))).)) | -25 kcal/mol | 59.4 °C
26 | GATCACTTTCGTGATC ((((((....)))))) | -36.8 kcal/mol | 56.4 °C
27 | GCGGTCGAAAGACCACGC ((((((....)))..))) | -17 kcal/mol | 57 °C
28 | GTAAGAGGAAACTCTCAC ((.((((....)))).)) | -14.8 kcal/mol | 26.3 °C
29 | GTATCTCGAAAGAGTAC (((.(((....)))))) | -23.5 kcal/mol | 39.7 °C
30 | GAGAGTGGAAACACTCTC (((((((....))))))) | -41.2 kcal/mol | 61.5 °C
31 | GATCGGGCTGCCGATC ((((((....)))))) | -46.5 kcal/mol | 57.1 °C
32 | GTTGCCGGAAACGACAAC ((((.((....)).)))) | -28 kcal/mol | 48.5 °C
33 | GCTCGGCGAAAGCGGTGC ((.(.((....)).).)) | -13 kcal/mol | 57.6 °C
34 | GATCGTATAAACGATC ((((((....)))))) | -31.9 kcal/mol | 54.7 °C
35 | GATCCCAAACGGGATC ((((((....)))))) | -35.3 kcal/mol | 59.7 °C
36 | GCATAGCGAAAGCGACGC ((.(.((....)).).)) | -34.1 kcal/mol | 63.7 °C
37 | GCTTCGGGAAACCGAGGC ((.((((....)))).)) | -42.3 kcal/mol | 53.5 °C
38 | GAGCTAGGAAACTAGCCC (.(((((....))))).) | -12.9 kcal/mol | 40.4 °C
39 | GTTGTGAAAACAAC (((((....))))) | -29.6 kcal/mol | 50.5 °C
40 | GCTGCCGAAAGGCAAAGC ((((((....)))..))) | -14.8 kcal/mol | 57.1 °C
41 | GGTGGAGGAAACTCTACC (((.(((....))).))) | -35.8 kcal/mol | 48 °C
42 | GCTAACCGAAAGGTAGC (((.(((....)))))) | -31.9 kcal/mol | 55.3 °C
43 | GATCCACAAGTGGATC ((((((....)))))) | -38.6 kcal/mol | 57.9 °C
44 | CGAACGGAAACGTGGTCG ((((((....)))..))) | -12.7 kcal/mol | 32.7 °C
45 | GACAGCGGAAACGCTGCC (.(((((....))))).) | -11.5 kcal/mol | 52.6 °C
46 | GGAGGCGAAAGCCATCC ((((((....))).))) | -14.7 kcal/mol | 49.4 °C

Row | Sequence | folding enthalpy [1] | Tm [2]
47 | GTGCCGGGAAACCGACAC (((.(((....))).))) | -33.5 kcal/mol | 52.9 °C
48 | GTAGCCGGAAACGGTTAC (((.(((....))).))) | -37.7 kcal/mol | 51.3 °C
49 | GCCCTGCGAAAGCTGTGC ((.(.((....)).).)) | -15.7 kcal/mol | 38.9 °C
50 | GCGATAGTTCGC ((((....)))) | -21.8 kcal/mol | 50.4 °C
51 | GATCGAGGGATCGATC ((((((....)))))) | -34.2 kcal/mol | 53.4 °C
52 | GTTCAGGGAAACCTGAGC (.(((((....))))).) | -22.5 kcal/mol | 46.6 °C
53 | GCGCGGTCGAAAGACCGC (((..(((....)))))) | -5.31 kcal/mol | 67 °C
54 | GAGGAAGGAAACCTCCTC (((((.(....).))))) | -25.9 kcal/mol | 36.6 °C
55 | GCCTTGCGAAAGCTCGGC (((..((....))..))) | -21.9 kcal/mol | 53.1 °C
56 | GCATAGCGAAAGCAACGC ((.(.((....)).).)) | -12 kcal/mol | 35.6 °C
57 | GGCGTGCGAAAGCAGCC (((.(((....)))))) | -26.9 kcal/mol | 67.8 °C
58 | GATCCGGGAAACTGGATC (((((.(....).))))) | -41.7 kcal/mol | 52.1 °C
59 | GCCTTGCGAAAGCCACGC ((.(.((....)).).)) | -7.87 kcal/mol | 46.8 °C
60 | GCGTTGCGAAAGCCAGGC ((.(.((....)).).)) | -16.9 kcal/mol | 40.3 °C
61 | GGTGCCTCGAAAGAGACC (((..(((....)))))) | -15 kcal/mol | 30.8 °C
62 | GCCGCAGGAAACCGCAGC ((.((.(....).)).)) | -9.87 kcal/mol | 31.2 °C
63 | GATCCGTCCACGGATC ((((((....)))))) | -43 kcal/mol | 64.1 °C
64 | GTAGCTGGAAACAGCCAC ((.((((....)))).)) | -14.3 kcal/mol | 37.7 °C
65 | GATCCCTCCGGGATC ((((((...)))))) | -44.2 kcal/mol | 67.7 °C
66 | ACAGTGAAAACTGT (((((....))))) | -19.2 kcal/mol | 45.7 °C
67 | GGAACGCCGAAAGGCTCC (((..(((....)))))) | -9.39 kcal/mol | 33 °C
68 | GCCTGCGAAAGCACCGGC ((((((....)))..))) | -18.5 kcal/mol | 46.6 °C
69 | GATCGACGAATCGATC ((((((....)))))) | -33.7 kcal/mol | 49 °C
